rRNA inh HTS – inhibits bacterial ribosomal RNA function over humanized ribosomes; E. coli WT GFP vs humanized-ribosome RFP mutants, fluorescence, 24 h; stronger effect = lower value; DMSO median 0, no signal -100; GFP signal change (wild-type ribosome), % (no concentration beside the values); 350,000 compounds, 1.6% hits;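 active = significant combined selectivity score with lowered wild-type GFP, culture density cut under 30%, mutant RFP and density less affected; inactive = any of these conditions unmet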
SKN-1 block – blocks SKN-1 activity in C. elegans. 360,000 compounds, 0.49% hits. C. elegans VP596 Pgst-4::GFP/RFP ratio, acrylamide-induced, 24 h. AID 624304. inhibition, % at 21.8 µM;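 active = interference check ratio from 0.5 to 1.5 plus GFP to RFP signal ratio inhibition reaching or exceeding a fixed threshold, cut at about 30% in these data, passing the limit was not always enough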
DAGLB inh – diacylglycerol lipase beta (human) inhibition. 340,000 compounds, 0.059% hits. HEK293T DAGLB membrane lysate, EnzChek fluorogenic substrate. inhibition, % at 5.17 µM; in the data active = inhibition above about 34%;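 also: 0% = enzyme with vehicle and 100% = wells lacking enzyme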
Target sequence (Q8NCG7 whole entry, looked up): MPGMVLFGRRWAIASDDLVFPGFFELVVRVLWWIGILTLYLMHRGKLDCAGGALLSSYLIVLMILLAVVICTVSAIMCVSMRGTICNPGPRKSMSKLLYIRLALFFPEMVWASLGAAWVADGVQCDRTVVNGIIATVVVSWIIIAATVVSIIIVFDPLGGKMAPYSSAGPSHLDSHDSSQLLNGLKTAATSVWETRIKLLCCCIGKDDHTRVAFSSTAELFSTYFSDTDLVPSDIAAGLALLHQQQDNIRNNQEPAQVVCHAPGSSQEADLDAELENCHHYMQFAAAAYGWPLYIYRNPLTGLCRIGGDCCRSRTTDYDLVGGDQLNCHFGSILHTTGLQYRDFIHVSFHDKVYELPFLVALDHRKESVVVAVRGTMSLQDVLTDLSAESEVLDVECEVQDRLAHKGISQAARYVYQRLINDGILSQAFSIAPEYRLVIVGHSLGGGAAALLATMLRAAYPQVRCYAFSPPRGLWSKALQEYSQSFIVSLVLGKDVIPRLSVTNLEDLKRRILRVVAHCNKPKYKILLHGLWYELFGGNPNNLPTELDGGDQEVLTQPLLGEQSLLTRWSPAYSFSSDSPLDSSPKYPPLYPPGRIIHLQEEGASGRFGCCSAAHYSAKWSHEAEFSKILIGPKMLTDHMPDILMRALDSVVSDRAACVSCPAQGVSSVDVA
hiPSC survival – hiPSC single-cell survival enhancement. ATPlite luminescence; 100% = ROCK inhibitor wells, 0% = DMSO. survival enhancement, % at 20 µM. 360,000 compounds, 0.044% hits; in the data active = survival enhancement above about 18%;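 also: cells exposed to compounds for 16 hours before the ATP read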
MT1-MMP act inh – inhibitors of human MT1-MMP activation; P50281; HT1080 RFP-PRO-GFP cells, GFP/RFP ratio fluorescence, overnight; percent of plate control window, DMSO zero; GFP/RFP ratio change, % at 20 µM; 360,000 compounds, 0.061% hits; AID 651647;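 active = GFP/RFP ratio change of at least 30% with cell ATP level not reduced by more than half and red fluorescence within 50% of control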
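Read-out: GFP/RFP fluorescence ratio; Test system: RFP-PRO-GFP reporter HT1080 cells; Compound dosing: single-point 20 µM compound, 1% DMSO; Times: overnight compound exposure at 37 °C.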
Cneo AK release – causes C. neoformans cell lysis | adenylate kinase release luminescence, 4 h; normalised: neutral wells 0, clomiphene wells 100 | lysis activity, % at 15 µM | 360,000 compounds, 0.2% hits | AID 651654;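 active = mean lysis activity across replicates of at least 80%, whatever share of replicates individually reach that level; inactive = mean lysis activity below 80%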
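Material: C. neoformans cells; Schedule: 4 h static compound exposure, 37 °C, read 1 h post-reagent; Measured by: adenylate kinase release luminescence; Read-out: signal increase indicating cell lysis; Controls: Clomiphene as positive lysis control.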
* = called active by the depositor; x = not tested or not shown. An excerpt weighted towards active compounds, which were near 1.8% of everything screened.

SMILES | rRNA inh HTS | SKN-1 block | DAGLB inh | hiPSC survival | MT1-MMP act inh | Cneo AK release
Fc1cccc(/C=N/Nc2ccccn2)c1 | -4.7 | 5.4 | -0.5 | 1.2 | 0.8 | x
COc1ccc2[nH]c3c(=O)n(CCCCC(=O)NCCN4CCCC4)c(=S)[nH]c3c2c1 | -28.9* | -0.1 | -1.5 | 3.6 | 11.6 | 7.5
COc1cccc(CN(C(=O)Cc2c[nH]c3ccccc23)C(C(=O)NC2CCCCC2)c2cccs2)c1 (stereo not drawn) | x | -1.3 | 0.0 | 6.0 | -28.8 | -2.4
BrC(/C=N/N1CCN(Cc2ccccc2)CC1)=C/c1ccccc1 | -42.1* | 5.7 | -11.7 | -0.4 | -2.7 | -0.8
O=C(Cc1cccnc1)N1CC(=O)N2[C@H](CO)[C@H](c3ccc(/C=C/c4ccccc4)cc3)[C@@H]2C1 | -2.5 | x | x | x | x | x
O=C1c2cccc3c2N(CCC3)C(=O)C1(F)c1ccccc1 (stereo not drawn) | -17.1* | 9.8 | x | -0.4 | 0.3 | -3.2
Cc1cccc(S(=O)(=O)N2CCCCN3[C@@H](CO)[C@H](c4ccc(C#CC(C)C)cc4)[C@@H]3C2)c1 | -42.1* | x | x | x | x | 0.8
CC1(c2ccccc2)O[C@@H]2C[C@H]3[C@@H]4CCC5=CC(=O)C=C[C@]5(C)[C@@]4(F)[C@@H](O)C[C@]3(C)[C@]2(C(=O)CO)O1 (stereo partly drawn) | -21.9* | -5.1 | 0.0 | -0.6 | -12.2 | -0.3
CCN(CCO)c1ccc(N=Nc2cc(C)[nH]n2)cc1 | -21.1* | 19.3 | 11.6 | -0.7 | 20.8 | x
NNc1nc2c(Cl)ccc(Cl)c2s1 | -26.4* | 19.3 | -2.5 | -0.8 | 10.4 | 4.0
O=C(C[C@H]1C=C[C@@H](NC(=O)c2ccncc2)[C@@H](CO)O1)Nc1ccccc1 | 1.7 | x | x | x | x | x
O=C(NCCN1CCOCC1)[C@]1(Cc2ccccc2)N=C(c2ccc(OCCCO)cc2)O[C@@H]1c1ccccc1 | x | x | x | x | x | -3.6
O=C(O)c1cccc(-c2ccc(/C=N/Nc3ccc([N+](=O)[O-])cc3)o2)c1 | -38.5* | 8.0 | -6.7 | -0.4 | -75.8 | -1.3
Cc1cccc(-c2ccc([C@@H]3[C@H](CO)N4CCCCN(S(=O)(=O)c5ccccc5C)C[C@@H]34)cc2)c1 | -42.6* | x | x | x | x | -0.2
COc1cc(OC)c(N(C)C(=O)c2cn(C)c(=O)c3cc(OC)c(OC)cc23)cc1Cl | -5.0 | -1.5 | -1.2 | -0.3 | 6.6 | 126.6*
O=C(c1cccnc1)N1C[C@@H]2[C@H](c3ccccc31)[C@@H](CO)N2C(=O)C1CCCCC1 | 4.2 | x | x | x | x | 2.6
CS(=O)(=O)Nc1ccc2c(c1)[C@H]1C[C@H](CC(=O)NC3CCCC3)O[C@H](CO)[C@H]1O2 | 4.0 | x | x | x | x | -24.6
COc1ccccc1S(=O)(=O)Nc1cc(S(=O)(=O)N2CCCCC2)ccc1N1CCOCC1 | -27.9* | -6.4 | -0.1 | -0.8 | 0.5 | x
COc1cccc(-c2cn(CC[C@@H]3CC[C@@H](NC(C)=O)[C@H](CO)O3)nn2)c1 | -1.9 | x | x | x | x | 113.5*
CCC(=O)NCCc1cc2ccc(C)cc2[nH]c1=O | 12.6 | -7.5 | -1.8 | -1.0 | 3.0 | -0.7
CN(C)C(=O)C[C@H]1C[C@H]2c3cc(NC(=O)C4CCC4)ccc3O[C@H]2[C@H](CO)O1 | 1.5 | x | x | x | x | -5.0
O=C(Nc1ccc(Cl)c([N+](=O)[O-])c1)c1ccco1 | 3.3 | 17.7 | 3.2 | -0.6 | 1.6 | 112.3*
COc1ccc(C(C)=O)cc1CSc1nnnn1-c1ccc(O)cc1 | -48.3* | 6.7 | 0.2 | 0.3 | -1.1 | x
FCCCOc1ccc(/C=N/OCc2ccc(Cl)cc2)cc1 | x | 41.6* | -12.3 | 0.2 | -5.4 | -0.9
COc1cccc(S(=O)(=O)Nc2ccc3c(c2)OC[C@@H](C)NC[C@H](C)[C@@H](OC)CN(C)C3=O)c1 | 2.4 | x | x | x | x | 98.0*
SMILES | rRNA inh HTS | SKN-1 block | DAGLB inh | hiPSC survival | MT1-MMP act inh | Cneo AK release
Cc1cc(C(=O)N2CCC(Cc3ccccc3)CC2)ccc1[N+](=O)[O-] | -31.0* | -4.6 | -11.5 | 1.4 | 3.5 | -6.2
CCC(=O)N[C@@H]1CC[C@H](CCn2cc(-c3cccc(OC)c3)nn2)O[C@H]1CO | 5.3 | x | x | x | x | 0.2
O=C(Nc1cc(Cl)ccn1)C1(c2ccccc2)CC1(Cl)Cl (stereo not drawn) | -42.5* | -4.4 | -6.6 | 3.1 | 3.2 | -10.8
C[C@@H]1CN([C@H](C)CO)S(=O)(=O)c2ccc(C#CCN(C)C)cc2O[C@H]1CN(C)Cc1ccc(F)cc1 | -18.9 | x | x | x | x | -0.5
COc1ccccc1CNC(=O)C[C@H]1C[C@@H]2c3cc(NC(=O)c4cccnc4)ccc3O[C@@H]2[C@@H](CO)O1 | -0.3 | x | x | x | x | -0.6
CC(C)NC(=O)COc1ccccc1C#N | 19.4 | -3.5 | 1.2 | 0.9 | 0.3 | x
CCc1nc(NCCC(C)C)c(C#N)c2c1CCCC2 | x | 43.2* | 0.9 | 1.4 | -3.0 | -2.4
O=C(CC1CC1)N1CC2(C1)[C@H](c1ccccc1)[C@@H](CO)N2CC1CCOCC1 | 4.1 | x | x | x | x | x
Cc1ccc(-c2noc(CN(C(=O)c3ccc4c(c3)OCO4)C(C)C)n2)cc1 | 3.2 | -6.5 | -8.0 | 0.0 | -1.4 | 12.4
CCOC(=O)C1CCCN(Cc2ccc(-c3ccccc3)cc2)C1 (stereo not drawn) | -25.4* | 14.1 | -4.0 | 0.9 | 2.7 | 0.3
COCC(C)n1c(C)cc(C(=O)CSc2nnnn2-c2ccc(O)cc2)c1C (stereo not drawn) | -28.5* | 9.6 | -0.2 | 1.3 | -7.3 | -0.1
CCC(=O)N1C[C@H](C)[C@@H](OC)CN(C)C(=O)c2cc(NC(=O)NC(C)C)ccc2OC[C@H]1C | 1.1 | x | x | x | x | 3.3
C#Cc1ccc2c(c1)COc1c3ccccc3nn1-2 | -50.8 | 47.9* | -2.7 | 0.7 | 2.4 | -3.5
COCC1CCCCN1C(=O)c1cc(COc2ccc3ncccc3c2)on1 (stereo not drawn) | -1.5 | 4.3 | 2.6 | 0.0 | 3.0 | -0.6
O=C(N/N=C/c1ccc2c(c1)OCO2)c1ccc(Br)o1 | x | 7.1 | -3.7 | 0.4 | -2.1 | x
CCOc1ccc(N(C)S(=O)(=O)c2cc(-c3cc(C)no3)ccc2OC)cc1 | -37.1* | -0.8 | -2.3 | -0.4 | 0.7 | 6.0
O=C(c1ccc2c(c1)OCO2)C1CCCN(Cc2cn[nH]c2-c2ccccc2)C1 (stereo not drawn) | -1.4 | -1.4 | 1.8 | -0.2 | -0.7 | x
C[C@H](CO)N1C[C@H](C)[C@H](CN(C)S(C)(=O)=O)Oc2ccc(NS(=O)(=O)c3cn(C)cn3)cc2C1=O | 2.7 | x | x | x | x | -2.8
C(#Cc1ccccc1)C[N+]1(CC#Cc2ccccc2)CCCC1 | -44.5* | 4.8 | 0.2 | -2.4 | -6.2 | -2.3
Cn1ncc(Br)c1C(=O)NC1CCCCCCC1 | 8.5 | -0.9 | -0.3 | -0.4 | 0.6 | 2.0
